We go through 23 molecules from ChEMBL document CHEMBL3861994, “1,2,3-Triazole-based inhibitors of Porphyromonas gingivalis adherence to oral streptococci and biofilm formation” (Bioorg Med Chem, 2016).

The nature of one data set: Cytotoxicity against gingival epithelial cells (unknown origin). It counts as toxicity, cell-based. To be noted: epithelial cell.
For the molecule `COc1ccc2cc(-c3cn(-c4ccc(-c5nc(-c6ccc(Cl)cc6)c(-c6ccc(Cl)cc6)o5)cc4)nn3)ccc2c1`, the Activity result is on record as “Toxic”.
Same read-out and setting: then `CCCCCc1ccc(-c2cn(-c3cccc(-c4nc(-c5ccc(OC)cc5)c(-c5ccc(OC)cc5)o4)c3)nn2)cc1`, with “Toxic”; and `FC(F)(F)c1ccccc1-c1cn(Cc2nc(-c3ccccc3)c(-c3ccccc3)o2)nn1`, with “Toxic”; and `COc1ccc2cc(-c3cn(-c4cccc(-c5nc(-c6ccc(Br)cc6)c(-c6ccc(Br)cc6)o5)c4)nn3)ccc2c1`, with “Toxic”.
Still for that read-out and setting: the entry for `Cc1ccccc1-c1cn(Cc2nc(-c3ccccc3)c(-c3ccccc3)o2)nn1` is “Toxic”; for `COc1ccc2cc(-c3cn(-c4ccc(-c5nc(-c6ccc(F)cc6)c(-c6ccc(F)cc6)o5)cc4)nn3)ccc2c1` it is “Toxic”; for `Fc1ccc(-c2cn(Cc3nc(-c4ccccc4)c(-c4ccccc4)o3)nn2)cc1` it is “Toxic”.
For the molecule `COc1ccc(-c2nc(-c3cccc(-n4cc(-c5cc(C(F)(F)F)cc(C(F)(F)F)c5)nn4)c3)oc2-c2ccc(OC)cc2)cc1`, the Activity result was “Toxic”.
Turning to `Clc1ccc(-c2nc(-c3ccc(-n4cc(-c5cccnc5)nn4)cc3)oc2-c2ccc(Cl)cc2)cc1`, the Activity entry is “Toxic”.
Take `Fc1ccc(-c2nc(-c3ccc(-n4cc(-c5cccc(F)c5)nn4)cc3)oc2-c2ccc(F)cc2)cc1`: the Activity entry is “Toxic”.
In the case of `Clc1ccc(-c2nc(Cn3cc(-c4cccnc4)nn3)oc2-c2ccc(Cl)cc2)cc1`, the Activity entry was “Toxic”.
Still for that read-out and setting: the entry for `Fc1ccc(-c2nc(Cn3cc(-c4ccccc4C(F)(F)F)nn3)oc2-c2ccc(F)cc2)cc1` is “Toxic”; for `Fc1ccc(-c2nc(Cn3cc(-c4cccnc4)nn3)oc2-c2ccc(F)cc2)cc1` it is “Toxic”; for `COc1ccccc1-c1cn(Cc2nc(-c3ccc(F)cc3)c(-c3ccc(F)cc3)o2)nn1` it is “Toxic”.
For the molecule `Fc1cccc(-c2cn(-c3ccc(-c4nc(-c5ccc(Cl)cc5)c(-c5ccc(Cl)cc5)o4)cc3)nn2)c1`, the Activity result is reported as “Toxic”.
Still for that read-out and setting: the entry for `COc1ccc(-c2nc(-c3cccc(-n4cc(-c5ccc(Oc6ccccc6)cc5)nn4)c3)oc2-c2ccc(OC)cc2)cc1` is “Toxic”; for `COc1ccccc1-c1cn(-c2ccc(-c3nc(-c4ccc(Cl)cc4)c(-c4ccc(Cl)cc4)o3)cc2)nn1` it is “Toxic”; for `FC(F)(F)c1ccccc1-c1cn(-c2ccc(-c3nc(-c4ccc(Cl)cc4)c(-c4ccc(Cl)cc4)o3)cc2)nn1` it is “Toxic”.
Consider `Fc1ccc(-c2nc(Cn3cc(-c4cccc(F)c4)nn3)oc2-c2ccc(F)cc2)cc1`, for which the Activity entry is “Toxic”.
Same read-out and setting: then `c1ccc(-c2nc(Cn3cc(-c4cccnc4)nn3)oc2-c2ccccc2)cc1`, with “Toxic”; and `COc1ccc2cc(-c3cn(Cc4nc(-c5ccccc5)c(-c5ccccc5)o4)nn3)ccc2c1`, with “Toxic”; and `Brc1ccc(-c2nc(Cn3cc(-c4cccnc4)nn3)oc2-c2ccc(Br)cc2)cc1`, with “Toxic”.
Still for that read-out and setting: the entry for `Fc1cccc(-c2cn(Cc3nc(-c4ccc(Cl)cc4)c(-c4ccc(Cl)cc4)o3)nn2)c1` is “Toxic”.

The next data set in a line: Inhibition of Porphyromonas gingivalis ATCC 33277 MFA interaction with Streptococcus gordonii DL1(1) antigen 1/2 assessed as inhibition of 5(6)-carboxyfluorescein N-hydroxysuccinimide ester-labeled Porphyromonas gingivalis ATCC 33277 cell adhesion to hexidium iodide-labeled Streptococcus gordonii DL1(1) by measuring inhibition of biofilm formation preincubated with Porphyromonas gingivalis ATCC 33277 for 30 mins followed by addition to Streptococcus gordonii DL1(1) culture measured after 22 hrs by laser scanning confocal microscopy.
Conditions: not given
Type of data set: cell-based. In short, it runs like this: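 Hexidium iodide-labelled S. gordonii (OD600 0.8 in PBS, pH 7.2) was bound to coverslips for 24 h, anaerobic, 37 °C. Carboxyfluorescein-labelled P. gingivalis (OD600 0.4) was preincubated 30 min at room temperature with compound (0–60 μM final, from 1000X DMSO stock), added, then incubated 22 h anaerobically. After fixation, confocal z-stacks (488/552 nm) were taken. IC50 is 50% reduction of the green/red fluorescence ratio; triplicates, three independent experiments.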
On to `COc1ccc2cc(-c3cn(-c4ccc(-c5nc(-c6ccc(Cl)cc6)c(-c6ccc(Cl)cc6)o5)cc4)nn3)ccc2c1`, for which the half-inhibitory concentration (IC50) came out at 32.4 µM.
Turning to `CCCCCc1ccc(-c2cn(-c3cccc(-c4nc(-c5ccc(OC)cc5)c(-c5ccc(OC)cc5)o4)c3)nn2)cc1`, the half-inhibitory concentration (IC50) is greater than 60 µM.
Same read-out and setting: the figure for `FC(F)(F)c1ccccc1-c1cn(Cc2nc(-c3ccccc3)c(-c3ccccc3)o2)nn1` is greater than 60 µM.
Regarding `COc1ccc2cc(-c3cn(-c4cccc(-c5nc(-c6ccc(Br)cc6)c(-c6ccc(Br)cc6)o5)c4)nn3)ccc2c1`, the IC50 was 20.3 µM.
Take `Cc1ccccc1-c1cn(Cc2nc(-c3ccccc3)c(-c3ccccc3)o2)nn1`: the half-maximal inhibitory concentration (IC50) was greater than 56.3 µM.
Same read-out and setting: then `COc1ccc2cc(-c3cn(-c4ccc(-c5nc(-c6ccc(F)cc6)c(-c6ccc(F)cc6)o5)cc4)nn3)ccc2c1`, with 52.2 µM; and `Fc1ccc(-c2cn(Cc3nc(-c4ccccc4)c(-c4ccccc4)o3)nn2)cc1`, with greater than 60 µM; and `COc1ccc(-c2nc(-c3cccc(-n4cc(-c5cc(C(F)(F)F)cc(C(F)(F)F)c5)nn4)c3)oc2-c2ccc(OC)cc2)cc1`, with 47.4 µM.
Same read-out and setting: then `Clc1ccc(-c2nc(-c3ccc(-n4cc(-c5cccnc5)nn4)cc3)oc2-c2ccc(Cl)cc2)cc1`, with 40.9 µM.
Same read-out and setting: the figure for `Fc1ccc(-c2nc(-c3ccc(-n4cc(-c5cccc(F)c5)nn4)cc3)oc2-c2ccc(F)cc2)cc1` is 51.5 µM.
With `Clc1ccc(-c2nc(Cn3cc(-c4cccnc4)nn3)oc2-c2ccc(Cl)cc2)cc1`, the half-inhibitory concentration (IC50) was greater than 60 µM.
Same read-out and setting: the figure for `Fc1ccc(-c2nc(Cn3cc(-c4ccccc4C(F)(F)F)nn3)oc2-c2ccc(F)cc2)cc1` is greater than 60 µM; for `Fc1ccc(-c2nc(Cn3cc(-c4cccnc4)nn3)oc2-c2ccc(F)cc2)cc1` it is 59.8 µM.
As for `COc1ccccc1-c1cn(Cc2nc(-c3ccc(F)cc3)c(-c3ccc(F)cc3)o2)nn1`, the IC50 was greater than 60 µM.
As for `Fc1cccc(-c2cn(-c3ccc(-c4nc(-c5ccc(Cl)cc5)c(-c5ccc(Cl)cc5)o4)cc3)nn2)c1`, the IC50 is 15.7 µM.
Same read-out and setting: then `COc1ccc(-c2nc(-c3cccc(-n4cc(-c5ccc(Oc6ccccc6)cc5)nn4)c3)oc2-c2ccc(OC)cc2)cc1`, with greater than 60 µM; and `COc1ccccc1-c1cn(-c2ccc(-c3nc(-c4ccc(Cl)cc4)c(-c4ccc(Cl)cc4)o3)cc2)nn1`, with 37.3 µM.
Still for that read-out and setting: the figure for `FC(F)(F)c1ccccc1-c1cn(-c2ccc(-c3nc(-c4ccc(Cl)cc4)c(-c4ccc(Cl)cc4)o3)cc2)nn1` is 25.1 µM; for `Fc1ccc(-c2nc(Cn3cc(-c4cccc(F)c4)nn3)oc2-c2ccc(F)cc2)cc1` it is greater than 60 µM; for `c1ccc(-c2nc(Cn3cc(-c4cccnc4)nn3)oc2-c2ccccc2)cc1` it is greater than 60 µM.
As for `COc1ccc2cc(-c3cn(Cc4nc(-c5ccccc5)c(-c5ccccc5)o4)nn3)ccc2c1`, the IC50 is greater than 60 µM.
`Brc1ccc(-c2nc(Cn3cc(-c4cccnc4)nn3)oc2-c2ccc(Br)cc2)cc1`: the IC50 was found to be 50.9 µM.
Consider `Fc1cccc(-c2cn(Cc3nc(-c4ccc(Cl)cc4)c(-c4ccc(Cl)cc4)o3)nn2)c1`, for which the IC50 was greater than 60 µM.
